# Like-named read-outs stand apart in the source and are kept apart here.
# Experiments:
# ADRB1 = assay: PathHunter β-arrestin; assay type: cell-based; conditions: 6 μM
# Summary of the method: (§1)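 β-Arrestin recruitment assay: the enzyme acceptor is fused to β-arrestin and the ED fragment to the GPCR. Recruitment restores β-galactosidase, read by chemiluminescence. % activity = 100% × (test − vehicle)/(max control ligand − vehicle). % inhibition = 100% × (1 − (test − vehicle)/(EC80 control − vehicle)). An agonist hit needs >30% activity and RLU > baseline + 3×SD. An antagonist hit needs >35% inhibition and RLU < EC80 RLU − 3×SD.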
# BRS3 = assay: PathHunter β-arrestin; assay type: cell-based; conditions: antagonist mode, 6 μM
# Summary of the method: as §1
# CCKAR = assay: PathHunter β-arrestin; assay type: cell-based; conditions: antagonist mode, 6 μM
# Summary of the method: as §1
# CCKBR = assay: PathHunter β-arrestin; assay type: cell-based; conditions: antagonist mode, 6 μM
# Summary of the method: as §1
# CCR5 = assay: PathHunter β-arrestin; assay type: cell-based; conditions: antagonist mode, 6 μM
# Summary of the method: (§2)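 Engineered cells express the receptor fused to one β-galactosidase fragment (ED) and β-arrestin fused to the complementing fragment (EA). Receptor activation recruits β-arrestin, which restores enzyme activity, and this is read by chemiluminescence (RLU). Agonist % activity is 100% × (test − vehicle)/(maximal control ligand − vehicle). Antagonist mode is challenged with an EC80 control agonist, and % inhibition is 100% × (1 − (test − vehicle)/(EC80 − vehicle)). Hits require >30% activity or >35% inhibition, plus a 3×SD RLU margin.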
# CRHR1 = assay: PathHunter β-arrestin; assay type: cell-based; conditions: 6 μM
# Summary of the method: as §2
# CRTH2 = assay: PathHunter β-arrestin; assay type: cell-based; conditions: antagonist mode, 6 μM
# Summary of the method: as §2
# CXCR6 = assay: PathHunter β-arrestin; assay type: cell-based; conditions: 6 μM
# Summary of the method: as §2
# DRD2L = assay: PathHunter β-arrestin; assay type: cell-based; conditions: antagonist mode, 6 μM
# Summary of the method: as §2
# DRD4 = assay: PathHunter β-arrestin; assay type: cell-based; conditions: 6 μM
# Summary of the method: as §2
# EDG4 = assay: PathHunter β-arrestin; assay type: cell-based; conditions: antagonist mode, 6 μM
# Summary of the method: as §2
# FFAR1 = assay: PathHunter β-arrestin; assay type: cell-based; conditions: agonist mode, 6 μM
# Summary of the method: as §2
# GLP1R = assay: PathHunter β-arrestin; assay type: cell-based; conditions: antagonist mode, 6 μM
# Summary of the method: (§3)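 Vendor-run (DiscoveRx) PathHunter enzyme fragment complementation. β-Arrestin carries the EA fragment and the receptor carries ED; recruitment restores β-gal activity, read by chemiluminescence (RLU). Agonist % activity = vehicle-subtracted RLU relative to max control ligand (gpcrMAX) or to vehicle (orphanMAX). Antagonist % inhibition = 100% × (1 − vehicle-subtracted sample RLU / vehicle-subtracted EC80 agonist control RLU).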
# HCRTR2 = assay: PathHunter β-arrestin; assay type: cell-based; conditions: antagonist mode, 6 μM
# Summary of the method: as §3
# HRH4 = assay: PathHunter β-arrestin; assay type: cell-based; conditions: antagonist mode, 6 μM
# Summary of the method: as §3
# HTR1B = assay: PathHunter β-arrestin; assay type: cell-based; conditions: antagonist mode, 6 μM
# Summary of the method: as §3
# HTR1E = assay: PathHunter β-arrestin; assay type: cell-based; conditions: 6 μM
# Summary of the method: as §3
# NPBWR1 = assay: PathHunter β-arrestin; assay type: cell-based; conditions: agonist mode, 6 μM
# Summary of the method: as §3
# NPSR1B = assay: PathHunter β-arrestin; assay type: cell-based; conditions: agonist mode, 6 μM
# Summary of the method: as §3
# OPRD1 = assay: PathHunter β-arrestin; assay type: cell-based; conditions: antagonist mode, 6 μM
# Summary of the method: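 GPCR-ED fusion and β-arrestin-EA fusion; arrestin recruitment restores β-galactosidase, read by chemiluminescence. Antagonist mode uses EC80 agonist challenge. % inhibition = 100 × (1 − (test − vehicle RLU)/(EC80 control − vehicle RLU)). Hit requires >35% inhibition and mean RLU below EC80 RLU − 3 × EC80 SD.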
# P2RY11 = assay: PathHunter β-arrestin; assay type: cell-based; conditions: 6 μM
# Summary of the method: (§4)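 β-Arrestin recruitment to GPCR read by β-galactosidase fragment complementation and chemiluminescence. Agonist: % = 100 × (test − vehicle)/(max control ligand − vehicle), hit at >30% and RLU > baseline + 3 SD. Antagonist, against EC80 agonist: % inhibition = 100 × (1 − (test − vehicle)/(EC80 − vehicle)), hit at >35% and RLU < EC80 − 3 SD.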
# P2RY4 = assay: PathHunter β-arrestin; assay type: cell-based; conditions: agonist mode, 6 μM
# PRLHR = assay: PathHunter β-arrestin; assay type: cell-based; conditions: antagonist mode, 6 μM
# PROKR1 = assay: PathHunter β-arrestin; assay type: cell-based; conditions: 6 μM
# Summary of the method: as §4
# PTGER3 = assay: PathHunter β-arrestin; assay type: cell-based; conditions: 6 μM
# Summary of the method: as §4
# VIPR1 = assay: PathHunter β-arrestin; assay type: cell-based; conditions: antagonist mode, 6 μM
# orphan receptors = assay: orphanMAX β-arrestin panel, agonist mode; assay type: cell-based; conditions: summary of Table III
# TLR8 = assay: western blot, JJ012 cells; assay type: cell-based, human; conditions: vs untreated control, overnight incubation
# TLR1 = assay: RT2 qPCR primer assay, JJ012 cells; assay type: cell-based, human
# Summary of the method: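 RNA was extracted, checked by spectrophotometry and reverse-transcribed. Custom RT2 SYBR-Green primer assays were run on three samples in technical triplicate. Ct was normalised to mean GAPDH/ACTB, ΔΔCt taken versus control, and fold change = 2^−ΔΔCt.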
# c-Myc = assay: RT2 qPCR primer assay, JJ012 cells; assay type: cell-based, human
# Summary of the method: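 RNA extracted from treated and control JJ012 cells, checked by spectrophotometry and reverse transcribed. SYBR Green qPCR with custom primer assays on three samples in technical triplicates. Ct normalized to the average of GAPDH and ACTB. Fold change vs control by 2^−ΔΔCt, shown as a heat map of average Ct.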
# [1] = tested on: chondrosarcoma cell growth; conditions: cited from earlier work
substance,measurement,setting,value
Proline rich polypeptide 1 [PRP-1],% Activity,ADRB1; agonist mode,1%
same,% Inhibition,ADRB1; antagonist mode,−5%
same,% Inhibition,BRS3,4%
same,% Inhibition,CCKAR,−3%
same,% Inhibition,CCKBR,−3%
same,% Inhibition,CCR5,−2%
same,% Activity,CRHR1; agonist mode,1%
same,% Inhibition,CRHR1; antagonist mode,1%
same,% Inhibition,CRTH2,−8%
same,% Activity,CXCR6; agonist mode,2%
same,% Inhibition,CXCR6; antagonist mode,−6%
same,% Inhibition,DRD2L,2%
same,% Activity,DRD4; agonist mode,3%
same,% Inhibition,DRD4; antagonist mode,−2%
same,% Inhibition,EDG4,5%
same,% Activity,FFAR1,3%
same,% Inhibition,GLP1R,−9%
same,% Inhibition,HCRTR2,−1%
same,% Inhibition,HRH4,−9%
same,% Inhibition,HTR1B,4%
same,% Activity,HTR1E; agonist mode,3%
same,% Inhibition,HTR1E; antagonist mode,5%
same,% Activity,NPBWR1,3%
same,% Activity,NPSR1B,2%
same,% Inhibition,OPRD1,−2%
same,% Activity,P2RY11; agonist mode,1%
same,% Inhibition,P2RY11; antagonist mode,−12%
same,% Activity,P2RY4,−1%
same,% Inhibition,PRLHR,−3%
same,% Activity,PROKR1; agonist mode,2%
same,% Inhibition,PROKR1; antagonist mode,−2%
same,% Activity,PTGER3; agonist mode,1%
same,% Inhibition,PTGER3; antagonist mode,−2%
same,% Inhibition,VIPR1,−9%
same,orphan receptor agonism,orphan receptors,neither that this peptide was agonist for orphan receptors
same,protein expression,TLR8,no indication of PRP-1 effect
same,gene expression,"TLR1; 10 μg/ml PRP-1, heat map, average Ct, technical triplicates",well expressed
same,fold change (∆Ct),TLR1; qRT-PCR,did not report significant fold change
same,gene expression,"c-Myc; 10 μg/ml PRP-1, heat map, technical triplicates",went down drastically
same,"c-Myc gene expression, dose response","c-Myc; qRT-PCR, 1 and 10 μg/ml",downregulation of its gene expression in dose-response manner
same,inhibition of chondrosarcoma cell growth,"[1]; ref [4],[5]",80–90%
same,inhibition of chondrosarcoma cell growth,"[1]; ref [4],[6]",> 80%
